Measurements as given in ChEMBL document CHEMBL2396535, “Synthesis and biological evaluation of 18F-labled 2-phenylindole derivatives as PET imaging probes for β-amyloid plaques” (Bioorg Med Chem, 2013).

How the values were obtained:
[1] = molecular target: Amyloid-beta precursor protein (Homo sapiens, UniProt P05067); assay: Displacement of [125I]IMPY from amyloid beta (1 to 42) (unknown origin) after 3 hrs by gamma counting analysis
Summary of the method: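 Test compound ranged over 10^-4 to 10^-8.5 in ethanol, in 0.05% BSA, 1 mL total. Incubation was 3 h at room temperature, then GF/B filtration and gamma counting. IC50 came from three independent experiments, and Ki was derived by Cheng–Prusoff.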

Brain = assay: Ratio of drug level in brain after 2 mins to drug level in brain after 60 mins in ICR mouse; type: ADME, tissue-based; details: in vivo
Summary of the method: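 Male normal ICR mice (5 weeks old), n = 5 per time point, received a tail-vein injection of [18F] tracer (740–1110 kBq/mL) in saline containing 10% EtOH. Mice were sacrificed at 2, 10, 30 and 60 min. Organs were removed, weighed and gamma-counted, and data were expressed as %ID/g.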

[2] = Ratio of drug level in brain to blood in ICR mouse after 2 mins; type: ADME, tissue-based; details: brain and blood, read-out: BBR
Summary of the method: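 Male ICR mice (5 weeks) received the ¹⁸F tracer (740–1110 kBq/mL) in saline with 10% EtOH by tail-vein injection. Five mice per time point were sacrificed at 2, 10, 30 and 60 min. Organs were removed, weighed and gamma-counted, and expressed as %ID/g. The ratio is brain %ID/g over blood %ID/g at 2 min.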

Amyloid-beta precursor protein, sequence (P05067 whole entry): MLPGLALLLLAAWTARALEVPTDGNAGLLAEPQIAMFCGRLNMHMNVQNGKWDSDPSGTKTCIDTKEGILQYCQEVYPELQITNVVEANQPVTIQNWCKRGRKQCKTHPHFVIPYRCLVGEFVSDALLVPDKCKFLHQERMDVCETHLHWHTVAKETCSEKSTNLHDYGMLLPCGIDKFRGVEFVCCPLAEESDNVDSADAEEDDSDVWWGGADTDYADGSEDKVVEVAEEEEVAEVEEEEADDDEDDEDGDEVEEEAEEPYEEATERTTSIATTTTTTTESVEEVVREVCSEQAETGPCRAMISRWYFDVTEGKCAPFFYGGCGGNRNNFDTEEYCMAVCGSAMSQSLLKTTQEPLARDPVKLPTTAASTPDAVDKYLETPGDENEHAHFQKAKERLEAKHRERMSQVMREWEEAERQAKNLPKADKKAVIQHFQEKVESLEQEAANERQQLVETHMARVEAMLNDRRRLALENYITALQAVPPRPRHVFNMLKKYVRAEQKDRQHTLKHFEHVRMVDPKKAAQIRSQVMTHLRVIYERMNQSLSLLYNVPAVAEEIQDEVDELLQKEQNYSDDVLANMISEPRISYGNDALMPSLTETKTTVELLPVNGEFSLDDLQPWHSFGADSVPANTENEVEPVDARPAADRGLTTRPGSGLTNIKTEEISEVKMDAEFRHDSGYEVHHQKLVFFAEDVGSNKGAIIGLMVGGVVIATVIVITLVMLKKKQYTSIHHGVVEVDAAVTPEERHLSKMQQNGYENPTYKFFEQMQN

| Ki [1] | Ratio (Brain) | Kp at 2 min [2] | SMILES |
| --- | --- | --- | --- |
| 1030 nM |  |  | Cn1c(-c2ccc(NCCF)cc2)cc2ccccc21 |
| 117 nM |  |  | CN(CCF)c1ccc(-c2cc3ccccc3n2C)cc1 |
|  | 1.33 | 0.29 | CNc1ccc(-c2cc3cc([125I])ccc3[nH]2)cc1 |
| 79.7 nM |  |  | CN(CCCF)c1ccc(-c2cc3ccccc3n2C)cc1 |
|  | 1.82 | 0.59 | COc1ccc(-c2cc3cc([125I])ccc3[nH]2)cc1 |
